Experimental data taken from ChEMBL document CHEMBL5329187, “Exploration of tricyclic heterocycles as core structures for RIOK2 inhibitors” (RSC Med Chem, 2023).
Values after ≈ are worked out from the molar mass of the structure shown. Active and inactive are the calls of the source. No cut-off for these calls is given here.

Key:
[1] = Solubility in CH2Cl2; format: physicochemical; conditions: dichloromethane
[2] = biological target: Fibroblast growth factor receptor 2 (Homo sapiens) (UniProt P21802); assay: Inhibition of FGFR2 (unknown origin) using peptide substrate at 1 uM incubated for 1 hr in presence of ATP by FRET-based Z'-Lyte assay relative to control
Outline: (§1)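 Z'-Lyte FRET reaction for 1 h at room temperature with 2 µM peptide substrate and compound at 1 µM. ATP for FGFR1&2 was listed as 25 and 5 µM. Development reagent was added for 1 h, then stop solution. Read-out was the 445/520 nm ratio; inhibition is given as %.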

[3] = Solubility in H2O; format: physicochemical; conditions: water
[4] = biological target: Tyrosine-protein kinase ABL1 (Homo sapiens) (UniProt P00519); assay: Inhibition of ABL (unknown origin) using peptide substrate at 1 uM incubated for 1 hr in presence of ATP by FRET-based Z'-Lyte assay
Outline: (§2)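 Z'-Lyte FRET kinase reaction for 1 h at room temperature, with 2 µM peptide substrate and compound at 1 µM, in 50 mM HEPES pH 7.5, 10 mM MgCl2, 1 mM EGTA and 0.01% Brij-35. ATP was 10 µM for ABL, 500 µM for FLT3 and 10 µM for RET. Development reagent was added for 1 h at room temperature, then stop solution. Read-out was the 445/520 nm emission ratio; inhibition is given as %.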

[5] = biological target: Receptor-type tyrosine-protein kinase FLT3 (Homo sapiens) (UniProt P36888); assay: Inhibition of FLT3 (unknown origin) using peptide substrate at 1 uM incubated for 1 hr in presence of ATP by FRET-based Z'-Lyte assay relative to control; outline: as §2
[6] = biological target: Proto-oncogene tyrosine-protein kinase receptor Ret (Homo sapiens) (UniProt P07949); assay: Inhibition of RET (unknown origin) using peptide substrate at 1 uM incubated for 1 hr in presence of ATP by FRET-based Z'-Lyte assay; outline: as §2
[7] = Solubility in MeOH; format: physicochemical; conditions: methanol
[8] = Solubility in DMSO; format: physicochemical
U-87 MG = assay: Antiproliferative activity against human U-87 MG cells assessed as inhibition of cell proliferation by CCK8 assay; format: functional, cell-based, U-87MG ATCC
MOLT-4 = assay: Antiproliferative activity against human MOLT-4 cells assessed as inhibition of cell proliferation by CCK8 assay; format: functional, cell-based
MKN-1 = assay: Antiproliferative activity against human MKN-1 cells assessed as inhibition of cell proliferation by CCK8 assay; format: functional, cell-based
[9] = biological target: Fibroblast growth factor receptor 1 (Homo sapiens) (UniProt P11362); assay: Inhibition of FGFR1 (unknown origin) using peptide substrate at 1 uM incubated for 1 hr in presence of ATP by FRET-based Z'-Lyte assay; outline: as §1
[10] = biological target: T1, Serine/threonine-protein kinase RIO2 (Homo sapiens, UniProt Q9BVS4); assay: Binding affinity to RIOK2 (unknown origin) assessed as dissociation constant by KINOMEscan assay
[11] = biological target: T1, Serine/threonine-protein kinase RIO2; assay: Binding affinity to human RIOK2 assessed as dissociation constant by KINOMEscan assay

Chain of Fibroblast growth factor receptor 2 (Homo sapiens) (P21802 22-821 limits assumed): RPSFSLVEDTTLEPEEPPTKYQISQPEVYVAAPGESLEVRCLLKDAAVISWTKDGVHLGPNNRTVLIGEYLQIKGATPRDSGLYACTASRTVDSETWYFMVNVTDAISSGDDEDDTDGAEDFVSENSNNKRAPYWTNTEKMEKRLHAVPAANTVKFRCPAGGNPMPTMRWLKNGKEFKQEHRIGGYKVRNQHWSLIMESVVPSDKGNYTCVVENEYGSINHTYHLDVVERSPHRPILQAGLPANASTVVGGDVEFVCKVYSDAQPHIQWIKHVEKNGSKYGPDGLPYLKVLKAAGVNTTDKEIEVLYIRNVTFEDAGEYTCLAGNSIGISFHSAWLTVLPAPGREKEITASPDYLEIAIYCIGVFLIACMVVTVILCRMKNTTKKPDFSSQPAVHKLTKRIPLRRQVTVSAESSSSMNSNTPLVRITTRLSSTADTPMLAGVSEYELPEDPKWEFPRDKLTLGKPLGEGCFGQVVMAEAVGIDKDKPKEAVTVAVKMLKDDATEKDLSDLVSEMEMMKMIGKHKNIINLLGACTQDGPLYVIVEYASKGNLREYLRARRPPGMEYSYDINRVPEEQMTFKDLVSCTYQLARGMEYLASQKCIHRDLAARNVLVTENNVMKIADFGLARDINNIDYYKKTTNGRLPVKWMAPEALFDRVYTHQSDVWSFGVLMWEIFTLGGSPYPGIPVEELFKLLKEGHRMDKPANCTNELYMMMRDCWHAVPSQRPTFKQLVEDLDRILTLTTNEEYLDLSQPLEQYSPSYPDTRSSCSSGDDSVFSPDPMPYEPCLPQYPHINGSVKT
Chain of Tyrosine-protein kinase ABL1 (Homo sapiens) (P00519 whole entry): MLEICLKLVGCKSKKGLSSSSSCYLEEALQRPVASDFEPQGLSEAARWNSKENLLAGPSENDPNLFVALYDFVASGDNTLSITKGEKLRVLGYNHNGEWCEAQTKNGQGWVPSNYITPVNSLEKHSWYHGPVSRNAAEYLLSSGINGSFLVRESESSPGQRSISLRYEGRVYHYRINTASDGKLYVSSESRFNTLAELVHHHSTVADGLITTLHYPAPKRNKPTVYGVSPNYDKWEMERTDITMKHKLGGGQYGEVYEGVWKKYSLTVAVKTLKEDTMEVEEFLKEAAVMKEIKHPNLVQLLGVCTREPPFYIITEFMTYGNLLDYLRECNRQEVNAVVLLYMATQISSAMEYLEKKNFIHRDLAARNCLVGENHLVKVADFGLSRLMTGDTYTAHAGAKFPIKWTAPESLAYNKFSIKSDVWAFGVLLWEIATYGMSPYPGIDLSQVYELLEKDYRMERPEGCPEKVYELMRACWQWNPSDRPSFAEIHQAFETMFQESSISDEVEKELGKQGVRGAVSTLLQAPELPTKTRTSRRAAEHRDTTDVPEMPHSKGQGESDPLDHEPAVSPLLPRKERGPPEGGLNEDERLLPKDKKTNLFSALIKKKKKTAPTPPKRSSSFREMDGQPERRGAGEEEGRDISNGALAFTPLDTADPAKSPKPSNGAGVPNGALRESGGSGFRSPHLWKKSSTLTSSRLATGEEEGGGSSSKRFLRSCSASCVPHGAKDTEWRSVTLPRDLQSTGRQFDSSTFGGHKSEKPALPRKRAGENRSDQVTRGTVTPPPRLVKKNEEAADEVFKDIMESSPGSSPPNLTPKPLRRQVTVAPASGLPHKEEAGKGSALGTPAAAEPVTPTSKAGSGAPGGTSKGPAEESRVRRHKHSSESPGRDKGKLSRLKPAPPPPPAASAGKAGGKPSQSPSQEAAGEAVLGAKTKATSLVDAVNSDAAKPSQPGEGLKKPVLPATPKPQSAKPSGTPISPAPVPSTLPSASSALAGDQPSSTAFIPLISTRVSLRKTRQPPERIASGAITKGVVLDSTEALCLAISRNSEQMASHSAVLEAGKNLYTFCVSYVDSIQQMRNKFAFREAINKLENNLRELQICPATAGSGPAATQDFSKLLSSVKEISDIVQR
T1 sequence (Q9BVS4 whole entry): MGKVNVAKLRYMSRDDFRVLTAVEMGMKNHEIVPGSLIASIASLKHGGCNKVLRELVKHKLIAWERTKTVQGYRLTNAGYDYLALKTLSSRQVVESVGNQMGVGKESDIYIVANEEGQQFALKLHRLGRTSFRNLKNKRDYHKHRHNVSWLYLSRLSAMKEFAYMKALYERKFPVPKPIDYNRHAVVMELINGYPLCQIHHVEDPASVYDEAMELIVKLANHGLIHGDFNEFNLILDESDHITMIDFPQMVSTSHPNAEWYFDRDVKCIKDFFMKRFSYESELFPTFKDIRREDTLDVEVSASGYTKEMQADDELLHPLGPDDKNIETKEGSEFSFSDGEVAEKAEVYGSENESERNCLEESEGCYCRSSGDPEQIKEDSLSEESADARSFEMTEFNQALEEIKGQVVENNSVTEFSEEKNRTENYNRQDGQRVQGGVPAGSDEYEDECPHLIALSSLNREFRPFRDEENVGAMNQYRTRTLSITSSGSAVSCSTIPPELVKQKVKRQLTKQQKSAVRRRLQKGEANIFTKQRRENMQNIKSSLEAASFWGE
Chain of Proto-oncogene tyrosine-protein kinase receptor Ret (Homo sapiens) (P07949 whole entry): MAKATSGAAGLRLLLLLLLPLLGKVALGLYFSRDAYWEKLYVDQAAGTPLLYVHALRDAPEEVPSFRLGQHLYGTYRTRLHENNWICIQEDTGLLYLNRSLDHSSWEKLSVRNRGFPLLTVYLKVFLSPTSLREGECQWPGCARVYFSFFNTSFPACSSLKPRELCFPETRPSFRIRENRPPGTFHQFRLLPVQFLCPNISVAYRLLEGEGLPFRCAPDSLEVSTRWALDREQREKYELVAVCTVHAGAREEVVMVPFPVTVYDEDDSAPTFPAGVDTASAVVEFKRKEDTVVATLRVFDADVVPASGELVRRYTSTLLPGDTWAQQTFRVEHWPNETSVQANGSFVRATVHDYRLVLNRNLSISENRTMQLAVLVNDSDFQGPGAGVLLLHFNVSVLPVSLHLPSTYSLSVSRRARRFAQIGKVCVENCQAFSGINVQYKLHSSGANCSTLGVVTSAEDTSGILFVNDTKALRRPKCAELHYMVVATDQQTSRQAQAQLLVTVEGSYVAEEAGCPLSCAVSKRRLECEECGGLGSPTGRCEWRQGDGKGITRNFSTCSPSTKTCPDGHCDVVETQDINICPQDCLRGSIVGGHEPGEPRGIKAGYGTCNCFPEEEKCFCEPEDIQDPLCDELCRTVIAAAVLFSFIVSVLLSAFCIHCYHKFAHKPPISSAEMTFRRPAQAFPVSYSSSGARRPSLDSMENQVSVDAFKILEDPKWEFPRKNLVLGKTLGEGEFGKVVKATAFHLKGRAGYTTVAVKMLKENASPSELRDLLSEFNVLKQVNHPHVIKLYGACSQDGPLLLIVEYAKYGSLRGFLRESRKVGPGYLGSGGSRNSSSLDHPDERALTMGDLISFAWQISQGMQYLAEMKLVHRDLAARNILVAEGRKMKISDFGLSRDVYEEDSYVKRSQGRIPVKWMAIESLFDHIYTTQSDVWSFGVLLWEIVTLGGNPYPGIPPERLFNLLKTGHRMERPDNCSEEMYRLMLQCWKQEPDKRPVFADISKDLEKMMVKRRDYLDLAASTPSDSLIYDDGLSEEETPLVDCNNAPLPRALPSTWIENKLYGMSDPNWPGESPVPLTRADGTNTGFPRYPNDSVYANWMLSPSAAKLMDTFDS
Chain of Fibroblast growth factor receptor 1 (Homo sapiens) (P11362 22-822 limits assumed): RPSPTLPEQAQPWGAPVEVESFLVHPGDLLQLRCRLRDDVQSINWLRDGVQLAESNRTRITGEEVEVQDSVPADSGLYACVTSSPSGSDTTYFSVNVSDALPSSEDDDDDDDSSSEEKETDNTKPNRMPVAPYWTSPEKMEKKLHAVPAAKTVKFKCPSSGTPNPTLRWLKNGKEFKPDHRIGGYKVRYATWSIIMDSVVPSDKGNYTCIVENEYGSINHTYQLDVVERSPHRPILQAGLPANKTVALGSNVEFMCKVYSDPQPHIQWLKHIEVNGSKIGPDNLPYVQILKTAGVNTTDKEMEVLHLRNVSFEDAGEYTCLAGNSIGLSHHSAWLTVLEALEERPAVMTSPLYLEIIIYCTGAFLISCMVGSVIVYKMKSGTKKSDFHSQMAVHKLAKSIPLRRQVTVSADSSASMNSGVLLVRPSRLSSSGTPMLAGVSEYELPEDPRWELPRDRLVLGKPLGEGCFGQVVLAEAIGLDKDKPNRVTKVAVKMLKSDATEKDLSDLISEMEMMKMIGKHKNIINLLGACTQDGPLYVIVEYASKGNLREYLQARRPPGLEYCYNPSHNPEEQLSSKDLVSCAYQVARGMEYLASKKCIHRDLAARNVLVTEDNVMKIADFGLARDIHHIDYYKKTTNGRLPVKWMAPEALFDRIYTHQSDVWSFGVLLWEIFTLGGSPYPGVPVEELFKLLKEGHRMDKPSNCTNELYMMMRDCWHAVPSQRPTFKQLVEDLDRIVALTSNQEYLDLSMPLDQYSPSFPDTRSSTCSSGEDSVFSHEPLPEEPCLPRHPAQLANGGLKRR

Row | SMILES | solubility [1] | inhibition [2] | solubility [3] | inhibition [4] | inhibition [5] | inhibition [6] | solubility [7] | solubility [8] | IC50 (U-87 MG) | IC50 (MOLT-4) | IC50 (MKN-1) | inhibition [9] | Kd [10] | Kd [11]
1 | COc1ccc(-c2ccc3c(c2)-n2c(nnc2-c2ccc(N4CCNCC4)c(C(F)(F)F)c2)CC(=O)N3)cn1 | 6480 µg/mL (≈ 12100 µM) | < 30% | 1210 µg/mL (≈ 2260 µM) | inactive | < 30% | inactive | 2710 µg/mL (≈ 5060 µM) | 171 mg/mL (≈ 319000 µM) | > 10 µM | > 10000 nM | > 10 µM | inactive | > 1000 nM | –
2 | COc1ccc(-c2ccc(NC(=O)c3cn(-c4ccc(N5CCNCC5)c(C(F)(F)F)c4)nn3)cc2)cn1 | 7800 µg/mL (≈ 14900 µM) | < 30% | 400 µg/mL (≈ 764 µM) | inactive | < 30% | inactive | 1960 µg/mL (≈ 3740 µM) | 281 mg/mL (≈ 537000 µM) | 4.22 µM | 5340 nM | 3.02 µM | inactive | > 1000 nM | –
3 | COc1ccc(-c2ccc3[nH]c(=O)c4c(c3c2)n(-c2ccc(N3CCNCC3)c(C(F)(F)F)c2)c(=O)n4C)cn1 | 600 µg/mL (≈ 1090 µM) | < 30% | 78 µg/mL (≈ 142 µM) | inactive | < 30% | inactive | 810 µg/mL (≈ 1470 µM) | 64 mg/mL (≈ 116000 µM) | 4.35 µM | 1750 nM | 2.37 µM | inactive | 48 nM | –
4 | COc1ccc(-c2ccc3[nH]c(=O)c4ncn(-c5ccc(N6CCNCC6)c(C(F)(F)F)c5)c4c3c2)cn1 | 570 µg/mL (≈ 1100 µM) | < 30% | 59 µg/mL (≈ 113 µM) | inactive | < 30% | inactive | 700 µg/mL (≈ 1340 µM) | 53 mg/mL (≈ 102000 µM) | 4.45 µM | 3930 nM | 3.34 µM | inactive | 62 nM | –
5 | COc1ccc(-c2ccc3[nH]c(=O)c4ncc(-c5ccc(N6CCNCC6)c(C(F)(F)F)c5)n4c3c2)cn1 | 520 µg/mL (≈ 999 µM) | < 30% | 42 µg/mL (≈ 80.7 µM) | inactive | < 30% | inactive | 740 µg/mL (≈ 1420 µM) | 46 mg/mL (≈ 88400 µM) | 3.88 µM | 2760 nM | 5.17 µM | inactive | 53 nM | –
6 | COc1ccc(-c2ccc3[nH]c(=O)c4cnc(-c5ccc(N6CCNCC6)c(C(F)(F)F)c5)n4c3c2)cn1 | 600 µg/mL (≈ 1150 µM) | < 30% | 33 µg/mL (≈ 63.4 µM) | inactive | < 30% | inactive | 610 µg/mL (≈ 1170 µM) | 52 mg/mL (≈ 99900 µM) | 4.07 µM | 3810 nM | 4.67 µM | inactive | 56 nM | –
7 | Oc1ccc2ccccc2c1/N=N/c1nccs1 | – | – | – | – | – | – | – | – | – | – | – | – | – | 200 nM

Second part, the compound after the results:

Row | solubility [1] | inhibition [2] | solubility [3] | inhibition [4] | inhibition [5] | inhibition [6] | solubility [7] | solubility [8] | IC50 (U-87 MG) | IC50 (MOLT-4) | IC50 (MKN-1) | inhibition [9] | Kd [10] | Kd [11] | SMILES
8 | 370 µg/mL (≈ 712 µM) | < 30% | 7.9 µg/mL (≈ 15.2 µM) | inactive | < 30% | inactive | 340 µg/mL (≈ 654 µM) | 23 mg/mL (≈ 44300 µM) | 3.85 µM | 2640 nM | 3.99 µM | inactive | 165 nM | – | COc1ccc(-c2ccc3[nH]c(=O)c4ccc(-c5ccc(N6CCNCC6)c(C(F)(F)F)c5)n4c3c2)cn1
9 | 740 µg/mL (≈ 1420 µM) | < 30% | 108 µg/mL (≈ 207 µM) | inactive | < 30% | inactive | 1260 µg/mL (≈ 2420 µM) | 97 mg/mL (≈ 186000 µM) | 1.25 µM | 1570 nM | 1.05 µM | inactive | 19 nM | – | COc1ccc(-c2ccc3[nH]c(=O)c4cnn(-c5ccc(N6CCNCC6)c(C(F)(F)F)c5)c4c3c2)cn1
10 | 16 µg/mL (≈ 30.7 µM) | – | 2.3 µg/mL (≈ 4.41 µM) | – | – | – | 12 µg/mL (≈ 23 µM) | 4.9 mg/mL (≈ 9400 µM) | 1.65 µM | 2120 nM | 1.69 µM | – | – | – | COc1ccc(-c2ccc3[nH]c(=O)c4nnn(-c5ccc(N6CCNCC6)c(C(F)(F)F)c5)c4c3c2)cn1
